Experimental data taken from ChEMBL document CHEMBL5724801, “EUbOPEN Chemogenomics Library - Multiplex” (2024).
Where “and” joins values, the source holds several entries; their conditions need not be identical. Equal values may be shown once.

Experiments:
U2OS = experiment: Multiplex assay against U2OS; assay type: toxicity, cell-based; settings: human
Method in brief: (§1)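 Live cells were stained at seeding with Hoechst33342, BioTracker Green Microtubule Cytoskeleton Dye, MitoTracker Red and Annexin V Alexa Fluor 680. Following compound addition, they were imaged on a CQ1 microscope at 37°C and 5% CO2 and gated by CellPathfinder machine learning into Hoechst high-intensity objects or normal cells, with normal cells split into healthy, pyknosed or fragmented nuclei and pyknosed cells into mitotic or apoptotic. Tubulin, mitochondrial-mass and membrane-permeability phenotypes are per cents of healthy-nucleus cells.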

HEK-293T = experiment: Multiplex assay against HEK293T; assay type: toxicity, cell-based; settings: human; method in brief: as §1
[1] = 24 h, 10 µM, compound concentration 10 uM
[2] = 48 h, 1 µM, compound concentration 1 uM
[3] = 48 h, 10 µM, compound concentration 10 uM
[4] = 12 h, 1 µM, compound concentration 1 uM
[5] = 12 h, 10 µM, compound concentration 10 uM
[6] = 24 h, 1 µM, compound concentration 1 uM

## Cc1cc(C)cc(C(=O)NOCCCCCC(=O)NO)c1
U2OS; [1]
  Population Apoptotic (%): 36.05% and 42.86%
  Population Fragmented Nuclei (%): 8.75% and 10%
  Population Healthy Nuclei (%): 30.26% and 41.88%
  Population Hoechst High Intensity Objects (%): 0%
  Population Membrane Permeable-Phenotype (%): 0.78% and 10.45%
  Population Mitochondria Different-Phenotype (%): 0% and 4.48%
  Population Mitotic Cells (%): 63.95% and 57.14%
  Population Normal (%): 100%
  Population Pyknosed Nuclei (%): 60.99% and 48.12%
  Population Tubulin-Different-Phenotype (%): 3.12% and 11.94%
  Total Cell Count: 423 and 160
U2OS; [2]
  Population Apoptotic (%): 77.2% and 80.52%
  Population Fragmented Nuclei (%): 9.29% and 8.45%
  Population Healthy Nuclei (%): 55.56% and 55.4%
  Population Hoechst High Intensity Objects (%): 0.18% and 0%
  Population Membrane Permeable-Phenotype (%): 4.92% and 7.63%
  Population Mitochondria Different-Phenotype (%): 0.66% and 5.93%
  Population Mitotic Cells (%): 22.8% and 19.48%
  Population Normal (%): 99.82% and 100%
  Population Pyknosed Nuclei (%): 35.15% and 36.15%
  Population Tubulin-Different-Phenotype (%): 6.89% and 8.47%
  Total Cell Count: 550 and 213
U2OS; [3]
  Population Apoptotic (%): 79.12% and 92.94%
  Population Fragmented Nuclei (%): 3.39% and 4.58%
  Population Healthy Nuclei (%): 31.59% and 39.87%
  Population Hoechst High Intensity Objects (%): 0%
  Population Membrane Permeable-Phenotype (%): 15.7% and 31.15%
  Population Mitochondria Different-Phenotype (%): 0.83% and 3.28%
  Population Mitotic Cells (%): 20.88% and 7.06%
  Population Normal (%): 100%
  Population Pyknosed Nuclei (%): 65.01% and 55.56%
  Population Tubulin-Different-Phenotype (%): 44.63% and 32.79%
  Total Cell Count: 383 and 153
HEK-293T; [4]
  Population Apoptotic (%): 7.89% and 11.48%
  Population Fragmented Nuclei (%): 1.15% and 1.27%
  Population Healthy Nuclei (%): 55.3% and 21.02%
  Population Hoechst High Intensity Objects (%): 0% and 0.63%
  Population Membrane Permeable-Phenotype (%): 0% and 9.09%
  Population Mitochondria Different-Phenotype (%): 25.91% and 12.12%
  Population Mitotic Cells (%): 92.11% and 88.52%
  Population Normal (%): 100% and 99.37%
  Population Pyknosed Nuclei (%): 43.55% and 77.71%
  Population Tubulin-Different-Phenotype (%): 7.25% and 18.18%
  Total Cell Count: 349 and 158
HEK-293T; [5]
  Population Apoptotic (%): 9.87% and 7.69%
  Population Fragmented Nuclei (%): 3.28% and 1.65%
  Population Healthy Nuclei (%): 51.34% and 26.92%
  Population Hoechst High Intensity Objects (%): 0.3% and 0%
  Population Membrane Permeable-Phenotype (%): 1.16% and 0%
  Population Mitochondria Different-Phenotype (%): 29.65% and 12.24%
  Population Mitotic Cells (%): 90.13% and 92.31%
  Population Normal (%): 99.7% and 100%
  Population Pyknosed Nuclei (%): 45.37% and 71.43%
  Total Cell Count: 336 and 182
HEK-293T; [6]
  Population Apoptotic (%): 32.32% and 20.49%
  Population Fragmented Nuclei (%): 0.99% and 2.29%
  Population Healthy Nuclei (%): 74.57% and 28%
  Population Hoechst High Intensity Objects (%): 0.25% and 0.57%
  Population Membrane Permeable-Phenotype (%): 1.66% and 0%
  Population Mitochondria Different-Phenotype (%): 25.5% and 16.33%
  Population Mitotic Cells (%): 67.68% and 79.51%
  Population Normal (%): 99.75% and 99.43%
  Population Pyknosed Nuclei (%): 24.44% and 69.71%
  Population Tubulin-Different-Phenotype (%): 17.88% and 30.61%
  Total Cell Count: 406 and 176
HEK-293T; [1]
  Population Apoptotic (%): 24.32% and 10.53%
  Population Fragmented Nuclei (%): 3.75% and 3.33%
  Population Healthy Nuclei (%): 73.12% and 33.33%
  Population Hoechst High Intensity Objects (%): 0%
  Population Membrane Permeable-Phenotype (%): 0% and 1.67%
  Population Mitotic Cells (%): 75.68% and 89.47%
  Population Normal (%): 100%
  Population Pyknosed Nuclei (%): 23.12% and 63.33%
  Population Tubulin-Different-Phenotype (%): 4.27% and 1.67%
  Total Cell Count: 320 and 180
HEK-293T; [2]
  Population Apoptotic (%): 23.33% and 32.22%
  Population Fragmented Nuclei (%): 5.26% and 1.12%
  Population Healthy Nuclei (%): 76.52% and 48.6%
  Population Hoechst High Intensity Objects (%): 1% and 0%
  Population Membrane Permeable-Phenotype (%): 1.59% and 2.3%
  Population Mitochondria Different-Phenotype (%): 50.26% and 32.18%
  Population Mitotic Cells (%): 76.67% and 67.78%
  Population Normal (%): 99% and 100%
  Population Pyknosed Nuclei (%): 18.22% and 50.28%
  Total Cell Count: 499 and 179
HEK-293T; [3]
  Population Apoptotic (%): 30.43% and 28%
  Population Fragmented Nuclei (%): 3.91% and 6.29%
  Population Healthy Nuclei (%): 63.35% and 36.57%
  Population Hoechst High Intensity Objects (%): 0.35% and 0.57%
  Population Membrane Permeable-Phenotype (%): 3.37% and 0%
  Population Mitotic Cells (%): 69.57% and 72%
  Population Normal (%): 99.65% and 99.43%
  Population Pyknosed Nuclei (%): 32.74% and 57.14%
  Population Tubulin-Different-Phenotype (%): 7.87% and 17.19%
  Total Cell Count: 282 and 176
